Laboratory results published in ChEMBL document CHEMBL3351814, “Discovery of selective hexapeptide agonists to human neuromedin U receptors types 1 and 2” (J Med Chem, 2014).
The source made the active and inactive calls. The rule behind the calls is not given here. Where a SMILES comes first, the peptide text is derived from it. [ ]: non-standard residue; d: D form. The star is where a group is joined. Propanoyl(3-(3-pyridyl)) = O=C(CCc1cccnc1)*; 2Nal = N[C@@H](Cc1ccc2ccccc2c1)C(=O)O; Propanoyl(3-cHex) = O=C(CCC1CCCCC1)*; Hydrocinnamoyl = O=C(CCc1ccccc1)*; hArg = N=C(N)NCCCC[C@H](N)C(=O)O; hPhe = N[C@@H](CCc1ccccc1)C(=O)O; Phg = N[C@H](C(=O)O)c1ccccc1; Pip = O=C(O)[C@@H]1CCCCN1; Dab = NCC[C@H](N)C(=O)O; Dap = NC[C@H](N)C(=O)O

Experiments:
[1] = biological target: T1, Neuromedin-U receptor 1 (Mus musculus, UniProt O55040); assay: Agonist activity at mouse NMUR1 expressed in HEK293 cells by calcium mobilization assay; assay type: functional, cell-based
T1 sequence (O55040 whole entry): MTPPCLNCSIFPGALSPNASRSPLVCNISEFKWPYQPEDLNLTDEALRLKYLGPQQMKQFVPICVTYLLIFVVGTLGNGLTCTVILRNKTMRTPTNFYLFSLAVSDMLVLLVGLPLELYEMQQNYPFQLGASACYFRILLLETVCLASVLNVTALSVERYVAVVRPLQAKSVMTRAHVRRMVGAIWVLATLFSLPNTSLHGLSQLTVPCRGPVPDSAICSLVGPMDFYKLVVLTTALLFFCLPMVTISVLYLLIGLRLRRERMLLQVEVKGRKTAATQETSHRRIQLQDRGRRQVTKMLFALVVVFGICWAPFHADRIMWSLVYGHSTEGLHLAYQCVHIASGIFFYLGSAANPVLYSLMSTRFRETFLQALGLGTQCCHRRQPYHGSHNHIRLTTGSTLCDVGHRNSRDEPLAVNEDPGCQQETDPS

[2] = biological target: Neuromedin-U receptor 2 (Mus musculus, UniProt Q8BZ39); assay: Agonist activity at mouse NMUR2 expressed in HEK293 cells by calcium mobilization assay; assay type: functional, cell-based
[3] = biological target: T2, Neuromedin-U receptor 1 (Homo sapiens) (UniProt Q9HB89); assay: Agonist activity at human NMUR1 expressed in HEK293 cells at 1 to 100 nM by calcium mobilization assay relative to NMU; assay type: functional, cell-based
T2 sequence (whole entry): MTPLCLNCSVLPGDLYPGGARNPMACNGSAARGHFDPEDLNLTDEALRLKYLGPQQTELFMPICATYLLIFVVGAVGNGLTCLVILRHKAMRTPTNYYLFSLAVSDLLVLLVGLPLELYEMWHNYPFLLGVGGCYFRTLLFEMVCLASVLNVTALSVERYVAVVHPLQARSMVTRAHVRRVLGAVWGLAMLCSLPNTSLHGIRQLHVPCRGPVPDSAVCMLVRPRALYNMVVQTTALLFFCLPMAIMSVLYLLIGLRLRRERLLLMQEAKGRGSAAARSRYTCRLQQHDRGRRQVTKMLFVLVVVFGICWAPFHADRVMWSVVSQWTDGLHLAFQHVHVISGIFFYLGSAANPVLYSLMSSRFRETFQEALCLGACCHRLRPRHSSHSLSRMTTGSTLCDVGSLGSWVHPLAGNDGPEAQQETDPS
Outline: (§1)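 HEK293 cells transiently transfected with human NMUR1 or NMUR2 plasmid (FuGENE6), reseeded 18 h post-transfection at 4.0 × 10^4 cells/well on poly-D-lysine. After 18 h, loaded 40 min with 4 μM Fluo-4-AM in HBSS/HEPES/probenecid buffer pH 7.4 with 1% FCS, then washed. Peptides in buffer with 0.05% BSA and 0.001% Triton X-100. Maximal FLIPR signal expressed as % of hNMU at 1000 nM.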

[4] = biological target: T3, Neuromedin-U receptor 2 (Homo sapiens, UniProt Q9GZQ4); assay: Agonist activity at human NMUR2 expressed in HEK293 cells at 1 to 100 nM by calcium mobilization assay relative to NMU; assay type: functional, cell-based; outline: as §1
[5] = biological target: T2, Neuromedin-U receptor 1 (Homo sapiens); assay: Agonist activity at human NMUR1 expressed in CHO cells assessed as concentration required to induce 50% response by calcium mobilization assay relative to NMU; assay type: functional, cell-based
Outline: (§2)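 CHO cells stably expressing human NMUR1 (CHO/NMUR1-9) or NMUR2 (CHO/NMUR2-8), selected with G418, seeded 2.0 × 10^4 cells/well. Cells loaded 40 min with 4 μM Fluo-4-AM in HBSS/10 mM HEPES/2.5 mM probenecid pH 7.4. Peptides from 20 mM DMSO stocks applied at 10−12 to 10−6 M final, triplicate, FLIPR read-out. PC50 is the concentration giving 50% of the response to hNMU at 1000 nM.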

[6] = biological target: T3, Neuromedin-U receptor 2; assay: Agonist activity at human NMUR2 expressed in CHO cells assessed as concentration required to induce 50% response by calcium mobilization assay relative to NMU; assay type: functional, cell-based; outline: as §2
[7] = species on record: Homo sapiens; assay: Selectivity ratio of PC50 for human NMUR2 to PC50 for human NMUR1
Outline: (§3)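 Ratio of PC50 values from the CHO stable-line calcium assays. NMUR1 selectivity is PC50(NMUR2)/PC50(NMUR1); NMUR2 selectivity is PC50(NMUR1)/PC50(NMUR2).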

[8] = species on record: Homo sapiens; assay: Selectivity ratio of PC50 for human NMUR1 to PC50 for human NMUR2; outline: as §3
[9] = biological target: T4, Neuromedin-U receptor 1 (Homo sapiens, UniProt Q9HB89); assay: Partial agonist activity at human NMUR1 expressed in CHO cells by calcium mobilization assay; assay type: functional, cell-based
T4 sequence (Q9HB89 whole entry): T2 sequence (whole entry)
Outline: (§4)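 Calcium mobilization in CHO cells stably expressing human NMUR1 or NMUR2, Fluo-4-AM loaded, read on a fluorometric imaging plate reader. Peptides tested at 10−12 to 10−6 M final in triplicate. EC50 derived from the curves. Intrinsic activity is the maximal response as % of the endogenous agonist hNMU.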

[10] = biological target: T3, Neuromedin-U receptor 2; assay: Partial agonist activity at human NMUR2 expressed in CHO cells by calcium mobilization assay; assay type: functional, cell-based; outline: as §4
[11] = biological target: T2, Neuromedin-U receptor 1 (Homo sapiens); assay: Agonist activity at human NMUR1 expressed in CHO cells at 10^-12 to 10^-6 M by calcium mobilization assay relative to NMU; assay type: functional, cell-based; outline: as §2
[12] = biological target: T3, Neuromedin-U receptor 2; assay: Agonist activity at human NMUR2 expressed in CHO cells at 10^-12 to 10^-6 M by calcium mobilization assay relative to NMU; assay type: functional, cell-based; outline: as §2
[13] = biological target: T2, Neuromedin-U receptor 1 (Homo sapiens); assay: Agonist activity at human NMUR1 expressed in HEK293 cells at 1 nM by calcium mobilization assay relative to NMU; assay type: functional, cell-based; outline: as §1
[14] = biological target: T2, Neuromedin-U receptor 1 (Homo sapiens); assay: Agonist activity at human NMUR1 expressed in HEK293 cells at 10 nM by calcium mobilization assay relative to NMU; assay type: functional, cell-based; outline: as §1
[15] = biological target: T3, Neuromedin-U receptor 2; assay: Agonist activity at human NMUR2 expressed in HEK293 cells at 1 nM by calcium mobilization assay relative to NMU; assay type: functional, cell-based; outline: as §1
[16] = biological target: T3, Neuromedin-U receptor 2; assay: Agonist activity at human NMUR2 expressed in HEK293 cells at 10 nM by calcium mobilization assay relative to NMU; assay type: functional, cell-based; outline: as §1
[17] = biological target: T3, Neuromedin-U receptor 2; assay: Agonist activity at human NMUR2 expressed in CHO cells by calcium mobilization assay; assay type: functional, cell-based; outline: as §4
[18] = biological target: T4, Neuromedin-U receptor 1; assay: Agonist activity at human NMUR1 expressed in CHO cells by calcium mobilization assay; assay type: functional, cell-based

T3 sequence (Q9GZQ4 whole entry): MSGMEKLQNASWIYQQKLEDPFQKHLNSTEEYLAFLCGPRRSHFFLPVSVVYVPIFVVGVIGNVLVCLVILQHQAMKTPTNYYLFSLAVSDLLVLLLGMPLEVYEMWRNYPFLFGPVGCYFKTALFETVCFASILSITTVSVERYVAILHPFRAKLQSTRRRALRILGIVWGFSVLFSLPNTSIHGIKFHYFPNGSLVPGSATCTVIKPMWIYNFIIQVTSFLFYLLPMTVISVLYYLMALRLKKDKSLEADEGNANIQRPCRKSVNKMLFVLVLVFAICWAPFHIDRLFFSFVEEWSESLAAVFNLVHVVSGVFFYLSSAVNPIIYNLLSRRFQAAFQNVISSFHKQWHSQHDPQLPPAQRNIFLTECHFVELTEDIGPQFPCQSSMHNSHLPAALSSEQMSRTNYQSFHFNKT
Sequence of Neuromedin-U receptor 2 (Mus musculus, UniProt Q8BZ39) (Q8BZ39 whole entry): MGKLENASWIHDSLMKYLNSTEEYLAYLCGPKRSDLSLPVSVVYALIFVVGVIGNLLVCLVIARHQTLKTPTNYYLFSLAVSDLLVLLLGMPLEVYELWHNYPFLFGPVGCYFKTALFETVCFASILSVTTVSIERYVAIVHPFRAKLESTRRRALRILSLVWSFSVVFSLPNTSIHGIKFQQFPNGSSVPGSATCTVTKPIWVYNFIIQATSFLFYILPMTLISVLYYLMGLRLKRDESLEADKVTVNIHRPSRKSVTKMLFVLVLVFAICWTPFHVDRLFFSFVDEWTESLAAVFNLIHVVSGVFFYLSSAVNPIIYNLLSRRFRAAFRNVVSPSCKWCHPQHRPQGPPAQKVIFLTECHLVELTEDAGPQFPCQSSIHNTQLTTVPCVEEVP

Compound: CC(C)C[C@H](NC(=O)[C@H](Cc1ccccc1)NC(=O)[C@@H](N)Cc1ccc(O)cc1)C(=O)N[C@@H](Cc1ccccc1)C(=O)N[C@@H](CCCNC(=N)N)C(=O)N1CCC[C@H]1C(=O)N[C@@H](CCCNC(=N)N)C(=O)N[C@@H](CC(N)=O)C(N)=O
- EC50 [1]: 9.5 nM
- EC50 [2]: 3 nM

Compound: CC(C)C[C@H](NC(=O)[C@H](CCCNC(=N)N)NC(=O)[C@@H]1CCCN1C(=O)[C@H](CCCNC(=N)N)NC(=O)[C@H](Cc1ccccc1)NC(=O)[C@H](CC(C)C)NC(=O)CCc1ccccc1)C(N)=O (Hydrocinnamoyl-LFRPRL-NH2)
- Activity [3]: inactive
- Activity [4]: inactive

Compound: CC(C)C[C@H](NC(=O)CCc1ccccc1)C(=O)N[C@@H](Cc1ccccc1)C(=O)N[C@@H](CCCNC(=N)N)C(=O)N1CCC[C@H]1C(=O)N[C@@H](CCCNC(=N)N)C(=O)N[C@@H](CC(N)=O)C(N)=O (Hydrocinnamoyl-LFRPRN-NH2)
- Activity [3]: Active
- Activity [4]: Active
- Activity [5]: 20 nM
- Activity [6]: 18 nM
- Selectivity ratio [7]: 0.9
- Selectivity ratio [8]: 1.1
- EC50 [9]: 9 nM
- EC50 [10]: 8.4 nM
- Intrinsic activity [11]: 71%
- Intrinsic activity [12]: 82%

Compound: CC(C)C[C@H](NC(=O)CCc1ccccc1)C(=O)N[C@@H](Cc1ccccc1)C(=O)N[C@@H](CCCNC(=N)N)C(=O)N1CCC[C@H]1C(=O)N[C@@H](CCCNC(=N)N)C(=O)N[C@@H](CCC(N)=O)C(N)=O (Hydrocinnamoyl-LFRPRQ-NH2)
- Activity [3]: inactive
- Activity [4]: inactive

Compound: CC(C)C[C@H](NC(=O)CCc1ccccc1)C(=O)N[C@@H](Cc1ccccc1)C(=O)N[C@@H](CCCNC(=N)N)C(=O)N1CCC[C@H]1C(=O)N[C@@H](CCCNC(=N)N)C(=O)N[C@@H](CCN)C(N)=O (Hydrocinnamoyl-LFRPR[Dab]-NH2)
- Activity [3]: inactive
- Activity [4]: inactive

Compound: CC(C)C[C@H](NC(=O)CCc1ccccc1)C(=O)N[C@@H](Cc1ccccc1)C(=O)N[C@@H](CCCNC(=N)N)C(=O)N1CCCC[C@H]1C(=O)N[C@@H](CCCNC(=N)N)C(=O)N[C@@H](CC(N)=O)C(N)=O (Hydrocinnamoyl-LFR[Pip]RN-NH2)
- Activity [3]: Active
- Activity [4]: Active

Compound: CC(C)C[C@H](NC(=O)CCc1ccccc1)C(=O)N[C@@H](Cc1ccccc1)C(=O)N[C@@H](CCCCNC(=N)N)C(=O)N1CCC[C@H]1C(=O)N[C@@H](CCCNC(=N)N)C(=O)N[C@@H](CC(N)=O)C(N)=O (Hydrocinnamoyl-LF[hArg]PRN-NH2)
- Activity [3]: Active
- Activity [4]: Active

Compound: CC(C)C[C@H](NC(=O)CCc1ccccc1)C(=O)N[C@@H](Cc1ccc(O)cc1)C(=O)N[C@@H](CCCNC(=N)N)C(=O)N1CCC[C@H]1C(=O)N[C@@H](CCCNC(=N)N)C(=O)N[C@@H](CC(N)=O)C(N)=O (Hydrocinnamoyl-LYRPRN-NH2)
- Activity [3]: inactive
- Activity [4]: inactive

Compound: CC(C)C[C@H](NC(=O)CCc1ccccc1)C(=O)N[C@H](C(=O)N[C@@H](CCCNC(=N)N)C(=O)N1CCC[C@H]1C(=O)N[C@@H](CCCNC(=N)N)C(=O)N[C@@H](CC(N)=O)C(N)=O)c1ccccc1 (Hydrocinnamoyl-L[Phg]RPRN-NH2)
- Activity [3]: inactive
- Activity [4]: inactive

Compound: CC(C)C[C@H](NC(=O)CCc1ccccc1)C(=O)N[C@@H](CCc1ccccc1)C(=O)N[C@@H](CCCNC(=N)N)C(=O)N1CCC[C@H]1C(=O)N[C@@H](CCCNC(=N)N)C(=O)N[C@@H](CC(N)=O)C(N)=O (Hydrocinnamoyl-L[hPhe]RPRN-NH2)
- Activity [3]: inactive
- Activity [4]: inactive

Compound: N=C(N)NCCC[C@H](NC(=O)[C@@H]1CCCN1C(=O)[C@H](CCCNC(=N)N)NC(=O)[C@H](Cc1ccccc1)NC(=O)[C@H](Cc1ccc2ccccc2c1)NC(=O)CCc1cccnc1)C(=O)N[C@@H](CC(N)=O)C(N)=O ({Propanoyl(3-(3-pyridyl))}-[2Nal]FRPRN-NH2)
- Activity [3]: Active
- Activity [13]: 63%
- Activity [14]: 84%
- Activity [5]: 5.1 nM
- Activity [6]: 249 nM
- Selectivity ratio [7]: 49
- Selectivity ratio [8]: 0.02
- EC50 [9]: 2.2 nM
- Intrinsic activity [11]: 79%

Compound: CC(C)C[C@H](NC(=O)CCC1CCCCC1)C(=O)N[C@@H](CC(C)C)C(=O)N[C@@H](CN)C(=O)N1CCC[C@H]1C(=O)N[C@@H](CCCNC(=N)N)C(=O)N[C@@H](CC(N)=O)C(N)=O ({Propanoyl(3-cHex)}-LL[Dap]PRN-NH2)
- Activity [15]: 70%
- Activity [16]: 88%
- Activity [5]: > 1000 nM
- Activity [6]: 6.6 nM
- Selectivity ratio [7]: < 0.0066
- Selectivity ratio [8]: > 152
- EC50 [17]: 6.4 nM
- Intrinsic activity [12]: 98%

Compound: H-FLFRPRN-NH2
- Activity [3]: Active
- Activity [4]: Active

Compound: H-FRVDEEFQSPFASQSRGYFLFRPRN-NH2
- Activity [5]: 0.43 nM
- Activity [6]: 2.5 nM
- Selectivity ratio [7]: 5.8
- Selectivity ratio [8]: 0.17
- EC50 [18]: 0.43 nM
- EC50 [17]: 2.5 nM

Compound: H-YFLFAPRN-NH2
- EC50 [1]: 2410 nM
- EC50 [2]: 156 nM
